Published values of several laboratories.
Compare with care: the assays were run in different laboratories.
Target: Death-associated protein kinase 3 (DAPK3, Homo sapiens, UniProt O43293)

SMILES	read-out	technique	concentration	remaining binding [%]
C=CC(=O)N1CCC(C(=O)NCC(=O)N2CCN(c3nc(-c4cnc(N)nc4C(F)F)nc(N4CCOCC4)n3)CC2)CC1	binding	competition with immobilised ligand	1 µM	89
CN(C)c1ncnc(-c2ccc3nc(Nc4cc(CN5CCN(C(=O)CC(F)(F)F)CC5)ccn4)[nH]c3c2)c1Cl	cell-free assay	competition with immobilised ligand	1 µM	99
CN(C)c1nccc(-c2cnc3ncccn23)n1	binding		1 µM	91
CCN1CCN(Cc2ccc(C(=O)Nc3ccc(C)c(Oc4ccc5c(c4)CC(=O)N5)c3)cc2C(F)(F)F)CC1	binding	competition with immobilised ligand	1 µM	100
CNC(=O)Nc1ccc2c(c1)[C@@]1(CC2)OC(=O)N(CC(=O)N(Cc2ccc(F)cc2)[C@@H](C)C(F)(F)F)C1=O	cell-free assay	competition with immobilised ligand	1 µM	100
CN(C)c1nccc(-c2cnn3ncccc23)n1	binding		1 µM	91
O=C(c1ccc(Nc2nccc(-c3cc4ccccc4s3)n2)cc1)N1CCC(N2CCCC2)CC1	binding	competition with immobilised ligand	1 µM	11
C[C@H]1CCN(c2nccc(-c3cnn4ncccc34)n2)C1	binding		1 µM	79
COc1ccc2cc(OCC3(C(=O)O)CN(C(=O)c4ccc(F)cc4)C3)ccc2c1	cell-free assay	competition with immobilised ligand	1 µM	100
O=C(NCC1CCOCC1)c1n[nH]cc1NC(=O)c1c(F)cccc1F	binding	competition with immobilised ligand	1 µM	94
CS(=O)(=O)N1CCCC(NC(=O)[C@H](CCC2CCCCC2)NC(=O)c2ccc(CNC(=O)c3cnc4ccccn34)cc2)C1 (stereo partly shown)	cell-free assay	competition with immobilised ligand	0.1 µM	90
CNC(=O)[C@@H]1CC[C@@H](n2c(-c3ccc4cnccc4c3)nc3ccc(C(=O)NCc4cccc(C(N)=O)c4)cc32)C1	binding	competition with immobilised ligand	1 µM	100
O=C(c1ccc(Nc2ncc(Cl)c(-c3cc4ccccc4s3)n2)cc1)N1CCC(N2CCCC2)CC1	binding	competition with immobilised ligand	1 µM	11
CS(=O)(=O)c1cc(C2(NC(=O)c3cncc4c3cnn4-c3ccc(F)cc3)CC2)ccn1	cell-free assay	competition with immobilised ligand	1 µM	98
N[C@H]1CCN(c2nccc(-c3cnn4ncccc34)n2)C1	binding		1 µM	100
Nc1ncc2c(n1)-c1c([nH]c3ccc(C#CC4CC4)cc13)CCCC2	binding	competition with immobilised ligand	1 µM	100
CC1CCCN1c1nccc(-c2cnn3ncccc23)n1 (stereo not shown)	binding		1 µM	89
COc1cnc(Nc2cccc(S(N)(=O)=O)c2)nc1N1CCN(c2ccccc2)C(=O)C1	binding	competition with immobilised ligand	1 µM	92
O=C(NCCCN1CCOCC1)c1ccc(Nc2nccc(-c3cc4ccccc4s3)n2)cc1	binding	competition with immobilised ligand	1 µM	9.7
CN(CCCC(F)(F)F)c1nccc(-c2cnn3ncccc23)n1	binding		1 µM	90
CC(C)(O)c1cncc(-c2nc3ccc(F)cc3n2C2CC2)c1	cell-free assay	competition with immobilised ligand	1 µM	100
c1cncc(-c2cccc(Nc3nccc(NC4CCCCC4)n3)c2)c1	binding	competition with immobilised ligand	10 µM	85
